# Screens as filed in PubChem.
# This is a sample that favours compounds with a hit; in the whole collection about 6.6% have one here.
# M1 ag = agonists of M1 muscarinic receptor; CHO-M1 cells, Fluo-4 calcium fluorescence, agonist mode; stronger effect = higher value; B-score at 10 µM; 64,000 compounds, 3% hits; AID 626;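 active = fluorescence rise, raw or as B-score row- and column-corrected plate score, outside the 99.7% band of its plate's samples, either direction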
# M1 antagonist = antagonists of rat M1 muscarinic receptor. P08482. CHO-M1 cells, Fluo-4 calcium, ACh EC80 antagonist mode; stronger effect = lower value. B-score at 10 µM. 64,000 compounds, 3.4% hits;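 active = calcium fluorescence response, raw or row-and-column corrected B-score, differing from the plate sample mean either way at a set confidence level, mostly lower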
# Target sequence (P08482 whole entry, looked up): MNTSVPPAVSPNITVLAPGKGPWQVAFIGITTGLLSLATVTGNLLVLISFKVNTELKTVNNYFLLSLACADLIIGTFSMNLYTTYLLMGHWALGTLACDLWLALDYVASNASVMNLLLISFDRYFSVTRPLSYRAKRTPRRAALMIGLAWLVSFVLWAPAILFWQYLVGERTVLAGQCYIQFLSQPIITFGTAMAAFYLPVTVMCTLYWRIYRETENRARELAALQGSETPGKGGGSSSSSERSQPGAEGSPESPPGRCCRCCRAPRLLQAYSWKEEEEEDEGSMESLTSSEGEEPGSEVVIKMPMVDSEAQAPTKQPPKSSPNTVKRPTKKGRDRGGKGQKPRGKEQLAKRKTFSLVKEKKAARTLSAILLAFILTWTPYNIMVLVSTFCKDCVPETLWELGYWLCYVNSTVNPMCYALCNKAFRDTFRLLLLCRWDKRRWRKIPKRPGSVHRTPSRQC
# HER2 expr 66K = lowers expression of human Her2 kinase | P04626 | SKBR-3 HER2 protein level, AlphaScreen, 18-24 h; stronger effect = lower value | HER2 level % of control, % at 10 µM | 65,000 compounds, 0.69% hits;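 active = HER2 level under 5% of the carrier-only control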;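 also: 100% = DMSO carrier and 0% = 500 nM PU-H71 HSP90 inhibitor; lower value means stronger loss of Her2 protein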
# BAP1 inh = human BAP1 deubiquitinase inhibition. recombinant BAP1, Ub-AMC hydrolysis fluorescence kinetic; stronger effect = lower value. calls only at 20 µM. 72,000 compounds, 0.48% hits. AID 436;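 active = activity remaining at or below 50% of control, provided the compound also passes the data quality filters; inactive = the rest, including low values that fail the filters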;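 also: 100% = DMSO wells rate and 0% = substrate alone blank rate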
# HEK293 NFkB inh = inhibitors of the PMA/ionomycin-induced NF-kB reporter in HEK293 cells. HEK-293 NF-kB luciferase reporter, luminescence. inhibition, % at 3 µM. 62,000 compounds, 0.21% hits. AID 465;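 active = inhibition above the mean of all tested compounds plus 3 SD, cut at about 40% in these data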;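 also: 0% = stimulated DMSO wells and 100% = 10 µM reference inhibitor 5653914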
#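 System: NF-kB luciferase reporter HEK-293 cells | Replication: Single test | Control set: DMSO vs reference inhibitor | Evaluation: % inhibition | Schedule: 1 h pretreatment, 16 h stimulation, 37 °C | Probe or stimulus: PMA with ionomycin | Compound dosing: One dose, 3 µM | Detection: Luciferase luminescence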
# JNK3 inh = blocks human JNK3 kinase activity. P53779. purified JNK3 kinase activity, HTS. inhibition, % at 8 µM. 60,000 compounds, 0.61% hits. AID 746; in the data active = inhibition above about 17%;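 also: 0% = DMSO and 100% = reference inhibitor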
# M1 antag confirm = confirmation of rat M1 muscarinic receptor antagonists | shares compounds with M1 antagonist | CHO-M1 cells, Fluo-4 calcium, ACh EC80 antagonism; stronger effect = lower value | calcium response (max-min fluorescence) at 10 µM | 1,700 compounds, 43% hits | AID 677;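 active = calcium response below the same-plate mean of wells given acetylcholine alone at its 80%-effect dose, minus 3 SD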;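 also: raw fluorescence intensity difference in arbitrary instrument units and not normalized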
# mGluR4 antag = selectivity test for M1 antagonists: human mGluR4 receptor. shares compounds with M1 antagonist. CHO-mGluR4 calcium flux, Fluo-4 fluorescence, glutamate EC80; stronger effect = lower value. fluorescence response (max-min) at 10 µM. 1,700 compounds, 0.9% hits. AID 678;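 active = fluorescence response below the plate's average for near-maximal glutamate wells, less 3 SD of those wells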;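 also: raw unnormalized fluorescence span taken in the window right after glutamate addition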
# An asterisk follows results filed as active; i = inactive; nt = no result given.
SMILES,M1 ag,M1 antagonist,HER2 expr 66K,BAP1 inh,HEK293 NFkB inh,JNK3 inh,M1 antag confirm,mGluR4 antag
O=C(C1CCCCC1)N(CCN1CCCC1)c1nc2ccccc2s1,-0.55,-2.3*,109,i,9,-10,718,207
O=C(CC1Nc2ccccc2NC1=O)NCCCN1CCCCCC1 (configuration not stated),0.021,0.21,101,i,10,3,nt,nt
CC1(C)CC2CC(C)(CN2c2ncnc3ccccc23)C1 (configuration not stated),-0.38,-2.2*,141,i,9,2,516,251
COc1ccc2oc(C(=O)c3ccccc3)c(NC(=O)CN3CCN(C)CC3)c2c1,0.23,-3.2*,49,i,23,-6,416,252
Cc1ccc(S(=O)(=O)NC2=NCN(C3CCCCC3)CN2)cc1,-0.015,-0.52,58,i,12,-6,nt,nt
COC(=O)C1=CN(C2CC2)C=C(C(=O)OC)C1c1ccc(C(=O)OC)cc1,-0.58,-5.9*,97,nt,10,0,188*,183
CCOC(=O)Cn1nnnc1CN(Cc1ccc(OC)cc1)Cc1cc2cc(C)ccc2[nH]c1=O,-0.023,-0.56,100,i,13,5,nt,nt
Cc1ccc(OC(=O)c2cccc(S(=O)(=O)N3CCOCC3)c2)cc1C,nt,nt,nt,i,nt,nt,nt,nt
Cc1ccc2nc(N3CCN(C(=O)c4cccs4)CC3)c(C#N)cc2c1,1.5,-2.3*,113,i,-2,-2,619,210
COc1ccc(OC)c(NC(=O)c2ccc(NC(C)=O)cc2)c1,-0.025,-1.2,93,i,-2,-3,nt,nt
Cc1ccccc1-n1nnnc1SCC(N)=O,-0.41,-0.026,109,i,-1,1,nt,nt
CCOc1ccc(Cn2nnc(C(=O)NCc3ccc(OC)cc3)c2N)cc1,0.35,-1.6*,59,i,6,2,620,228
CSc1nc2ccc(S(=O)(=O)N3CCOCC3)cc2s1,-0.48,-4.7*,111,i,13,1,298*,167
COc1ccc2[nH]c(=O)c(CN(C)C(=O)COc3ccccc3)cc2c1,0.017,-9*,115,nt,6,-1,665,219
N#CCCCSc1nnnn1-c1cccc(Cl)c1,-0.027,-0.077,101,i,6,-2,nt,nt
COC(=O)c1[nH]c2ccccc2c1NC(=O)CCN1CCN(C2CCCCC2)CC1,-0.83,-3.7*,109,i,14,0,389*,230
Cc1nc2sccn2c(=O)c1CCN1CCC(=C(c2ccc(F)cc2)c2ccc(F)cc2)CC1,-0.015,-5.1*,100,i,nt,5,324*,292
N#Cc1c(SCC(=O)C2CC2)nsc1SCC(=O)C1CC1,nt,nt,nt,i,nt,nt,nt,nt
Cc1cc(C)c2cc(CN(CC3CCCO3)C(=O)NC3CCCCC3)c(=O)[nH]c2c1 (configuration not stated),0.038,-3.4*,87,i,11,-2,469,247
CCOc1ccc(N=CC2=C(O)CC(C)(C)CC2=O)cc1,-0.22,0.13,116,i,13,-8,nt,nt
CCN1CCN(C(=O)c2oc(=O)c3ccccc3c2-c2ccc(C)cc2)CC1,0.32,-1.8*,104,i,8,-5,320*,212
Cc1ccc(Nc2nc(OC(C(F)(F)F)C(F)(F)F)nc(N3CCOCC3)n2)cc1,0.16,-3.7*,98,nt,nt,nt,604,232
Cc1ccc(N=C2SCCCN2C(=O)c2ccco2)cc1Cl,-0.32,-1.9*,46,nt,9,nt,532*,240
CN(C)CCSc1nc(N)c2c3c(sc2n1)CN(C)CC3,-0.37,-6.2*,106,nt,14,nt,545*,195
O=C(Nc1ccccc1I)c1ccccc1Cl,nt,nt,nt,i,nt,nt,nt,nt
CCOC(=O)COc1ccc2cc(-c3nc4ccccc4[nH]3)c(=O)oc2c1,nt,nt,nt,i,nt,nt,nt,nt
